The subject of assay [1] is HT-29. In words: Cytotoxicity of compound was evaluated against HT-29 cells under aerobic conditions. It is filed as functional, Homo sapiens. In a few lines: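 Human colon carcinoma HT-29 cells (α-MEM, 10% FBS), exponential growth, suspended at 1-2 × 10^5 cells/mL in glass vials; 4 h drug exposure gassed with 97% air/3% CO2; drug from DMSO, controls 1% DMSO; washed, plated, 14-day clonogenic colonies (>50 cells) counted; survival vs untreated; duplicates; IC90 from log-linear portion of survival curve.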

In assay [2] the test system is HT-29. The assay can be described thus: Cytotoxicity of compound was evaluated against HT-29 cells under hypoxic conditions. It is filed as functional, Homo sapiens. In outline: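 HT-29 cells at 1-2 × 10^7 cells/mL deoxygenated 10 min at 37 °C in gas-tight syringe, injected into medium degassed 3 h with 97% N2/3% CO2; 4 h exposure under continuous N2/CO2 gassing, run alongside aerobic arm with same drug stock; 1% DMSO controls; 14-day colony formation (>50 cells); survival vs untreated; duplicates; IC90 from log-linear survival curve.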

Each structure is given as a SMILES string.

Turning to `CC(OP(=O)(N(CCCl)CCCl)N(CCCl)CCCl)c1ccc([N+](=O)[O-])cc1` (stereo not given), the LC90 in the assay on HT-29 [1] is over 2000 µM; with HT-29 [2] it was 22 µM.
As to `O=[N+]([O-])c1ccc(COP(=O)(N(CCCl)CCCl)N(CCCl)CCCl)cc1`, the LC90 in the assay with HT-29 [1] is 109 µM; with HT-29 [2] it was 55 µM.
Turning to `CN(C)CCCOC(=O)CC(OP(=O)(N(CCCl)CCCl)N(CCCl)CCCl)c1ccc([N+](=O)[O-])cc1` (stereo not given), the LC90 with HT-29 [1] worked out at 95 µM; with HT-29 [2], 50 µM.
Taken in the same sequence, the figures for `CCOC(=O)CC(OP(=O)(N(CCCl)CCCl)N(CCCl)CCCl)c1ccc([N+](=O)[O-])cc1` (stereo not given) were 106 µM and 13 µM.
For the compound `CN(C)CCOC(=O)CC(OP(=O)(N(CCCl)CCCl)N(CCCl)CCCl)c1ccc([N+](=O)[O-])cc1` (stereo not given), the LC90 was determined as 55 µM in the assay on HT-29 [1] and 34 µM in the assay with HT-29 [2].

These data come from ChEMBL document CHEMBL1127524, “Nitrobenzyl phosphorodiamidates as potential hypoxia-selective alkylating agents” (1994).
